Experimental findings from ChEMBL document CHEMBL4033702, “Challenges in the development of an M4 PAM preclinical candidate: The discovery, SAR, and in vivo characterization of a series of 3-aminoazetidine-derived amides” (Bioorg Med Chem Lett, 2017) are described below.

In general, clearance refers to a measure of how efficiently the substance is removed, as volume per time. A lower clearance goes with inefficient removal. A word on the IC50: it is the concentration that inhibits the measured activity by half.

Structures are written as SMILES.

Data set [1] in a line: Clearance in Sprague-Dawley rat. The class given is ADME. To be noted: in vivo. In outline: (§1)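 IV and PO pharmacokinetics in male Sprague-Dawley rats, n = 1–3. The oral dose was a 2–3 mg/kg solution. Plasma clearance, Vss and oral bioavailability were determined.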
The subject of data set [2] is Rattus norvegicus. The data set can be described thus: Reversal of amphetamine-induced hyperlocomotion in Sprague-Dawley rat at 10 mg/kg, po pretreated 30 mins post habituation in the chamber followed by amphetamine injection after 30 mins measured after 60 mins. It counts as functional. In short, it runs like this: (§2)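 Male Sprague-Dawley rats, n = 6–24 per dose group, were habituated in the chamber for 30 min. The compound or vehicle (10% tween-80 in water, v/v) was then given orally. Amphetamine 0.75 mg/kg was injected subcutaneously 30 min later. Total ambulations over t = 60–120 min gave % reversal of AHL, reported as mean ± SEM.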

Data set [3] has as its target T1, Cytochrome P450 1A2 (Homo sapiens, UniProt P05177).
T1 sequence (P05177 whole entry): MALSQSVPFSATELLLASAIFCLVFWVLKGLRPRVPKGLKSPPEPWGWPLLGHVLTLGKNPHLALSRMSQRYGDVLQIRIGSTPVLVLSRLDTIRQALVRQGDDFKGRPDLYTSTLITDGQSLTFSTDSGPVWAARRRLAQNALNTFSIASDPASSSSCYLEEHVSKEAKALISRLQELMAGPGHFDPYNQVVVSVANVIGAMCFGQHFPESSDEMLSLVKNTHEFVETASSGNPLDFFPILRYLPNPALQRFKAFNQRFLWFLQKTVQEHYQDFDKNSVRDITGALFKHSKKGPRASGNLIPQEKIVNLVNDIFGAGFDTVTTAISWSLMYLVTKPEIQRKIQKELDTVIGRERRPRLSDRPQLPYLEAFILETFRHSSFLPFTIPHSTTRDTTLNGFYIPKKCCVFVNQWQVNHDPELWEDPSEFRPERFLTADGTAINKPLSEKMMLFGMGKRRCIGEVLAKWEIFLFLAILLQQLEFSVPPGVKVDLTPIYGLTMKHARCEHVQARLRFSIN
The data set can be described thus: Inhibition of CYP1A2 (unknown origin). It counts as ADME.

Data set [4] has as its system Rattus norvegicus. The data set is described as follows: Reversal of amphetamine-induced hyperlocomotion in Sprague-Dawley rat at 1 mg/kg, po pretreated 30 mins post habituation in the chamber followed by amphetamine injection after 30 mins measured after 60 mins. The class given is functional. In outline:
as §2

Data set [5] has as its system Rattus norvegicus. The data set is described as follows: Reversal of amphetamine-induced hyperlocomotion in Sprague-Dawley rat at 3 mg/kg, po pretreated 30 mins post habituation in the chamber followed by amphetamine injection after 30 mins measured after 60 mins. It counts as functional. In short, it runs like this:
as §2

The subject of data set [6] is Rattus norvegicus. The data set is described as follows: Reversal of amphetamine-induced hyperlocomotion in Sprague-Dawley rat at 0.1 mg/kg, po pretreated 30 mins post habituation in the chamber followed by amphetamine injection after 30 mins measured after 60 mins. The class given is functional. In outline:
as §2

Data set [7] relates to Rattus norvegicus. The data set is described as follows: Reversal of amphetamine-induced hyperlocomotion in Sprague-Dawley rat at 0.3 mg/kg, po pretreated 30 mins post habituation in the chamber followed by amphetamine injection after 30 mins measured after 60 mins. It counts as functional. In outline: as §2
Another data set deals with Salmonella typhimurium. The data set can be described thus: Mutagenicity in Salmonella typhimurium by Ames test. It counts as toxicity. The note with it: salmonella enterica subsp. enterica serovar typhimurium. In general terms: The Ames test uses bacterial strains that need an amino acid and regain growth without it when mutated back.
Data set [8] has as its target Sodium-dependent dopamine transporter (Homo sapiens, UniProt Q01959). The data set can be described thus: Displacement of [3H]BTCP from human recombinant dopamine transporter expressed in CHO cells. The class given is cell-based. A general note: Displacement assays read how much labelled ligand stays bound in the presence of the test substance.
For the next data set, the target named is Cytochrome P450 2C19 (Homo sapiens, UniProt P33261). The data set is described as follows: Inhibition of CYP2C19 (unknown origin). The class given is ADME.
Another data set deals with Cytochrome P450 3A4 (Homo sapiens, UniProt P08684). The data set can be described thus: Time-dependent inhibition of CYP3A4 (unknown origin). The class given is ADME.
The target in data set [9] is T1, Cytochrome P450 1A2. The data set can be described thus: Time-dependent inhibition of CYP1A2 (unknown origin). It counts as ADME.
In data set [10] the test system is Rattus norvegicus. The data set can be described thus: Volume of distribution at steady state in iv or po dosed Sprague-Dawley rat. It counts as ADME, organism-based. To be noted: in vivo. In outline: as §1
Data set [11] concerns Rattus norvegicus. The data set can be described thus: Oral bioavailability in Sprague-Dawley rat at 2 to 3 mg/kg. It counts as ADME, organism-based. The note with it: in vivo. In short, it runs like this: as §1
The test system of data set [12] is Brain. The data set is described as follows: Drug level in Sprague-Dawley rat brain at 0.3 mg/kg, po. It counts as ADME, organism-based. The note with it: in vivo, read-out: Drug uptake.
In data set [13] the test system is Brain. The data set can be described thus: Drug level in Sprague-Dawley rat brain at 10 mg/kg, po. The class given is ADME, organism-based. To be noted: in vivo, read-out: Drug uptake.
Data set [14] relates to Rattus norvegicus. The data set is described as follows: Reversal of amphetamine-induced hyperlocomotion in po dosed Sprague-Dawley rat pretreated 30 mins post habituation in the chamber followed by amphetamine injection after 30 mins measured after 60 mins. The class given is functional. The note with it: read-out: MED. In outline:
as §2

Chain of Cytochrome P450 2C19 (P33261 whole entry): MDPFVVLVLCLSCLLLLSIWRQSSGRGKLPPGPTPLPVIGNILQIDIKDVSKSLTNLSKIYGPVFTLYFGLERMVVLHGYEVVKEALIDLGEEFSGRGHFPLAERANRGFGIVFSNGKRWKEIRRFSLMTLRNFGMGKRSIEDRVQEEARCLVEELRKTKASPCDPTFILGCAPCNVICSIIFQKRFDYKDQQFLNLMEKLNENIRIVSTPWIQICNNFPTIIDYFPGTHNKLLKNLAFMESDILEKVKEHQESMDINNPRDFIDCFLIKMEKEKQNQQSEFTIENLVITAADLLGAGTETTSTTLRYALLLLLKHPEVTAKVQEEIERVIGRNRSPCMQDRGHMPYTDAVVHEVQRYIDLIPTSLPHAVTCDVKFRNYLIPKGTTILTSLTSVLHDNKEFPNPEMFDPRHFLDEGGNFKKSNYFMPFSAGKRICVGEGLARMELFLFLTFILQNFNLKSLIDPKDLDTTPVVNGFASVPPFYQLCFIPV
Chain of Cytochrome P450 3A4 (P08684 whole entry): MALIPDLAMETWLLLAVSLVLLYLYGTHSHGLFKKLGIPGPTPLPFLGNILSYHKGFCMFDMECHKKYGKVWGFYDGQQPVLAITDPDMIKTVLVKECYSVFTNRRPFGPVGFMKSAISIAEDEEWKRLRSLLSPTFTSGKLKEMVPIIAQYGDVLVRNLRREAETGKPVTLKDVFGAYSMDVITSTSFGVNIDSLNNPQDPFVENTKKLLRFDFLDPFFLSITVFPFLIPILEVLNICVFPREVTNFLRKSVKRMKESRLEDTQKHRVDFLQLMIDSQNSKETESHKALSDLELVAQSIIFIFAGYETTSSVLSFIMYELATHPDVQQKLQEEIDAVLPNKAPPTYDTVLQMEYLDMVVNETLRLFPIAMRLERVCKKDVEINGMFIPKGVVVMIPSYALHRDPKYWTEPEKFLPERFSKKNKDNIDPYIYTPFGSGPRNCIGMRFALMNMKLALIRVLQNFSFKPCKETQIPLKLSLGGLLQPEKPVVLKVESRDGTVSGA
Chain of Sodium-dependent dopamine transporter (Q01959 whole entry): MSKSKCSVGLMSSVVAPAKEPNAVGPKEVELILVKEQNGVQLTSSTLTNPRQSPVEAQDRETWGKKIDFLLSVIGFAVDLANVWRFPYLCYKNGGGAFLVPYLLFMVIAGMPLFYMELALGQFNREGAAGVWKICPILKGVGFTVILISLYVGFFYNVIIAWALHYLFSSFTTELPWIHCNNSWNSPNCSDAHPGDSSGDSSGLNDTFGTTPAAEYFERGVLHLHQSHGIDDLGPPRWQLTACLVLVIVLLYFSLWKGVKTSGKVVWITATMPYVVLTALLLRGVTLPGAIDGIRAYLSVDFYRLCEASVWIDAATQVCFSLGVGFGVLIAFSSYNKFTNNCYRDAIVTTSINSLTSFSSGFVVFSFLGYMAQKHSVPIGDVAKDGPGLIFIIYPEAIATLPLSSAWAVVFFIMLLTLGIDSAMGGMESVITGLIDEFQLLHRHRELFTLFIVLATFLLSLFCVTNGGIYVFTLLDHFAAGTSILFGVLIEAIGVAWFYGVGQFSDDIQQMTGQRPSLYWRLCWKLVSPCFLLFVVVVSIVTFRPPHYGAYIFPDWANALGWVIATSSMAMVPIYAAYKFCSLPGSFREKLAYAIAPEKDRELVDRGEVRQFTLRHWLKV

Regarding `Cc1nnc2sc(C(=O)NC3CN(c4cccc(F)c4F)C3)c(N)c2c1C`, the clearance in [1] is 16 mL/min/kg. Moreover, the Activity with Rattus norvegicus [2] is reported as 64%; with Rattus norvegicus [4] it was 64%; in the data set on Rattus norvegicus [5], 74%; in the data set with Rattus norvegicus [6] it was 24%; in the data set on Rattus norvegicus [7], 43%; with Salmonella typhimurium it was “Non-Toxic”. Besides, the IC50 on Cytochrome P450 1A2 [3] is 25 µM; in [8] it was 0.45 µM; against Cytochrome P450 2C19 it was 6.3 µM. Besides, the TDI result on Cytochrome P450 3A4 and at Cytochrome P450 1A2 [9] was “Not Active” throughout. Further, the Vdss in the data set with Rattus norvegicus [10] turned out to be 0.67 L/kg. The compound also registered a F in the data set on Rattus norvegicus [11] of 38%. Besides, the concentration with Brain [12] stood at 37 nM; in the data set on Brain [13] it was 820 nM. For the same compound, the minimal effective dose in the data set with Rattus norvegicus [14] came out at 0.3 mg/kg.
